Measurements from ChEMBL document CHEMBL3875221, “New N- and O-arylpiperazinylalkyl pyrimidines and 2-methylquinazolines derivatives as 5-HT7 and 5-HT1A receptor ligands: Synthesis, structure-activity relationships, and molecular modeling studies” (Bioorg Med Chem, 2017).

Assays:
[1] = target: T1, 5-hydroxytryptamine receptor 7 (Homo sapiens, UniProt P34969); assay: Displacement of [3H]-5-HT from recombinant human 5-HT7A receptor expressed in CHOK1 cell membranes after 40 mins by liquid scintillation counting method; design: species or system CHO-K1
How it was run: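 Membranes (15 µg protein/sample) in 50 mM Tris-HCl pH 7.4 with 4 mM MgCl2, incubated 40 min at 27 °C with [3H]-5-HT (5 nM final). Nonspecific binding with 10 µM serotonin. Stopped by vacuum filtration on PEI-soaked GF/C filters, ice-cold Tris washes.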

[2] = target: T2, 5-hydroxytryptamine receptor 1A (Homo sapiens, UniProt P08908); assay: Displacement of [3H]-8-OH-DPAT from recombinant human 5-HT1A receptor expressed in CHOK1 cell membranes after 1 hr by liquid scintillation counting method; design: species or system CHO-K1
T2 sequence (P08908 whole entry): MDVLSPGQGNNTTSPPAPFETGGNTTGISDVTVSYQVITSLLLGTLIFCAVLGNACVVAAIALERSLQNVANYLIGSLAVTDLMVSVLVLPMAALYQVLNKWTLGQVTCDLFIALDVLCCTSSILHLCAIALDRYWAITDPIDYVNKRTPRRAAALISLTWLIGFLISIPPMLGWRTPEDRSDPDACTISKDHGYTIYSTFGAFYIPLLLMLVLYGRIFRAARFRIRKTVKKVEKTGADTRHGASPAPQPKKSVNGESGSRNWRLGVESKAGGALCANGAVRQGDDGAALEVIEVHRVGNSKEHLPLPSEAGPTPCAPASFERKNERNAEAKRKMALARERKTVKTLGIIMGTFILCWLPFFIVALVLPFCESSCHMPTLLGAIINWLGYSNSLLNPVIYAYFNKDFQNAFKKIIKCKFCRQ

[3] = target: T1, 5-hydroxytryptamine receptor 7; assay: Antagonist activity at recombinant human 5-HT7 receptor expressed in HEK293 cells assessed as inhibition of 5-CT-induced increase in cAMP level at 10^-6M after 30 mins by TR-FRET assay relative to control; type: functional, cell-based
How it was run: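 Stably transfected HEK293 cells in stimulation buffer (HBSS, 5 mM HEPES, 0.5 mM IBMX, 0.1% BSA) exposed to 10 nM 5-CT with test ligand for 30 min at room temperature. Lysis with Eu-cAMP/ULight-anti-cAMP, 1 h, then TR-FRET readout of cAMP.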

[4] = target: T3, 5-hydroxytryptamine receptor 1A (Homo sapiens) (UniProt P08908); assay: Antagonist activity at recombinant human 5-HT1A receptor expressed in HEK293 cells assessed as inhibition of 8-OH-DPAT-induced decrease in cAMP level at 10^-6M after 30 mins in presence of forskolin by TR-FRET assay relative to control; type: functional, cell-based
T3 sequence (whole entry): T2 sequence (P08908 whole entry)
How it was run: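 Stable HEK293 cells grown in DMEM with 10% dialysed FBS and G418, resuspended in HBSS/HEPES buffer with 0.5 mM IBMX and 0.1% BSA. Stimulated with 1 µM forskolin plus 1 µM (R)-(+)-8-OH-DPAT alongside test ligand, 30 min at room temperature. cAMP by LANCE Ultra TR-FRET after lysis, 1 h.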

T1 sequence (P34969 whole entry): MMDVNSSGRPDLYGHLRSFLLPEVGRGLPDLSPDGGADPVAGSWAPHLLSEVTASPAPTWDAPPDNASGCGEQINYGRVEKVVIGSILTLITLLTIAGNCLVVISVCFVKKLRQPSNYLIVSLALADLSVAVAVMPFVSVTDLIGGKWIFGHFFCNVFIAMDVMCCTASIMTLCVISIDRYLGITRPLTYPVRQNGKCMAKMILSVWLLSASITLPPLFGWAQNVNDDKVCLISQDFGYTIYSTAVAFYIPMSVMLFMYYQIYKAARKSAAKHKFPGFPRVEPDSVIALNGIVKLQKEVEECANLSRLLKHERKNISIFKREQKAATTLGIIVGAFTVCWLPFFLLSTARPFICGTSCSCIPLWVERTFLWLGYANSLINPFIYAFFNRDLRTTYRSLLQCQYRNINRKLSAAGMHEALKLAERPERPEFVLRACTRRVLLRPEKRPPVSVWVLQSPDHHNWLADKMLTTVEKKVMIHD

Compound	Ki [1]	Ki [2]	inhibition [3]	inhibition [4]
Cc1nc(OCCCCCN2CCN(c3ccccc3)CC2)c2ccccc2n1	0.276 µM	0.0247 µM	–	–
c1ccc(-c2cc(OCCCCCN3CCN(c4ccccc4)CC3)ncn2)cc1	0.143 µM	0.0335 µM	–	–
Cc1nc2ccccc2c(=O)n1CCCCCN1CCN(c2ccccc2)CC1	0.0537 µM	0.0186 µM	–	–
O=c1cc(-c2ccccc2)ncn1CCCCCN1CCN(c2cccc(Cl)c2)CC1	0.0947 µM	0.0178 µM	–	–
Cc1nc2ccccc2c(=O)n1CCCCCN1CCN(c2cccc(Cl)c2)CC1	0.0351 µM	0.00821 µM	–	–
Clc1cccc(N2CCN(CCCCCOc3cc(-c4ccccc4)ncn3)CC2)c1	0.0448 µM	0.0174 µM	–	–
CCOc1ccccc1N1CCN(CCCCCOc2cc(-c3ccccc3)ncn2)CC1	0.0235 µM	0.00696 µM	5.5%	6%
Cc1nc2ccccc2c(=O)n1CCCCCN1CCN(c2ccc(Cl)cc2)CC1	0.327 µM	0.1 µM	–	–
O=c1cc(-c2ccccc2)ncn1CCCCCN1CCN(c2ccccc2)CC1	0.613 µM	0.111 µM	–	–
O=c1cc(-c2ccccc2)ncn1CCCCCN1CCN(c2ccc(Cl)cc2)CC1	1.31 µM	0.167 µM	–	–
O=c1cc(-c2ccccc2)ncn1CCCCCN1CCN(Cc2ccccc2)CC1	1.33 µM	0.772 µM	–	–
Cc1nc(OCCCCCN2CCN(c3ccc(Cl)cc3)CC2)c2ccccc2n1	0.181 µM	0.0521 µM	–	–
CC1CCN(CC[C@H]2CCCN2S(=O)(=O)c2cccc(O)c2)CC1	–	–	97%	–
CCOc1ccccc1N1CCN(CCCCCn2cnc(-c3ccccc3)cc2=O)CC1	0.0451 µM	0.0259 µM	–	–
c1ccc(CN2CCN(CCCCCOc3cc(-c4ccccc4)ncn3)CC2)cc1	0.99 µM	1.03 µM	–	–
CCOc1ccccc1N1CCN(CCCCCn2c(C)nc3ccccc3c2=O)CC1	0.00842 µM	0.00299 µM	19.5%	18%
Clc1ccc(N2CCN(CCCCCOc3cc(-c4ccccc4)ncn3)CC2)cc1	1.38 µM	0.0903 µM	–	–
